Source: ChEMBL document CHEMBL2331334, “Hybrid furoxanyl N-acylhydrazone derivatives as hits for the development of neglected diseases drug candidates” (Eur J Med Chem, 2013)
In brackets after ≈: the same amount, converted by molar mass.

Columns and labels:
Salmonella typhimurium [1] = experiment: Mutagenicity in Salmonella typhimurium TA98 at 20 ug/plate in absence of S9 fraction; format: toxicity, organism-based; settings: salmonella enterica subsp. enterica serovar typhimurium
Outline: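 TA98 direct plate incorporation on minimal glucose agar (Vogel-Bonner E, 40% glucose), without S9. Compounds in DMSO were run in triplicate, highest dose nontoxic to bacteria. 4-nitro-o-phenylenediamine (20.0 per plate) was the positive control and DMSO the negative. Revertants were counted manually. Mutagenic meant at least double the negative-control revertants at two consecutive doses. Values are means of two independent experiments.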

[2] = Selectivity index, ratio of IC50 for mouse J774.1 cells to IC50 for amastigote stage of Trypanosoma cruzi Tulahuen C4; format: toxicity; settings: read-out: Ratio IC50
Trypanosoma cruzi [3] = experiment: Trypanosomicidal activity against amastigote stage of Trypanosoma cruzi Tulahuen C4 transfected with beta-D-galactosidase infected in african green monkey Vero cells assessed as growth inhibition incubated 5 days prior to beta-D-galactopyranoside addition measured after 4 to 5 hrs by colorimetric assay; format: functional, organism-based
Outline: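 VERO monolayer in phenol red-free RPMI 1640 with 10% FCS, infected with 5×10^4 LacZ-transfected Tulahuen C4 trypomastigotes/well, 24 h at 37 °C, 5% CO2. Compounds added for 5 days. CPRG substrate added, 4–5 h at 37 °C, A570. Actives (>50% inhibition) retested in duplicate at 10.0–0.16; IC50 by logarithmic regression versus untreated control.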

[4] = Aqueous stability of the compound in Tris.HCl buffer at pH 7.4 at 1 mM after 24 hrs by spectrophotometric analysis; format: physicochemical; settings: pH 7.4, 24 h, 1000 µM
Outline: (§1)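 Compound from DMSO stock, 1 mM final in aqueous buffer (KCl·HCl pH 2, acetate pH 5, Tris·HCl pH 7.4 or 8.3), incubated 37 °C for 24 h. Absorbance spectrum 250–450 nm compared with a freshly prepared, unincubated solution. TLC of ethyl acetate extracts to confirm or exclude decomposition products.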

[5] = Aqueous stability of the compound in Tris.HCl buffer at pH 8.3 at 1 mM after 24 hrs by spectrophotometric analysis; format: physicochemical; settings: pH 8.3, 24 h, 1000 µM; outline: as §1
Plasma = experiment: Metabolic stability in human plasma at pH 3 at 40 uM after 3 hrs; format: ADME, cell-free; settings: pH 3, 3 h
[6] = Cytotoxicity against mouse J774.1 cells assessed as cell viability after 48 hrs by MTT assay; format: cell-based; settings: J774.1, 48 h
Outline: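 J774.1 macrophages in DMEM with 4 mM L-glutamine and 10% heat-inactivated FCS, 5×10^4 cells/well, attached 48 h at 37 °C, 5% CO2. Exposed 48 h to compounds (12.5–400.0 µM) or vehicle. MTT 0.1 mg/mL final, 3 h at 37 °C; formazan dissolved in DMSO/glycine buffer pH 10.5, A560. IC50 by linear regression versus solvent control.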

[7] = test system: Mycobacterium tuberculosis; experiment: Antimycobacterial activity against Mycobacterium tuberculosis H37Rv assessed as growth inhibition after 5 days by MTT assay; format: functional; settings: 120 h
Outline: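 MTB inoculum made from 20–30-day slant growth in Tween 80/0.2% BSA, adjusted to McFarland No. 1, then diluted in 7H9GC broth (Middlebrook 7H9, glycerol, Casitone, OADC). Final inoculum about 1.2 × 10^6 CFU/mL. Compounds taken from DMSO stock to final 0.4–25 in broth, with a DMSO control. Plates run 5 days at 37 °C, then tetrazolium (MTT)–Tween 80 added for a further 24 h at 37 °C. Read-out is MIC.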

Salmonella typhimurium [8] = experiment: Mutagenicity in Salmonella typhimurium TA98 at 4.9 to 400 ug/plate in presence of S9 fraction; format: toxicity, organism-based; settings: salmonella enterica subsp. enterica serovar typhimurium
Outline: (§2)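 Direct plate incorporation with S. typhimurium TA98 on minimal glucose agar (Vogel-Bonner E, 40% glucose). Compounds in DMSO assayed in triplicate at doses starting from the highest non-toxic dose, with or without Aroclor-treated mouse liver S9. Controls: DMSO, 4-nitro-o-phenylenediamine (−S9), 2-aminofluorene (+S9). Revertants counted manually; mutagenic if ≥2× negative control at two consecutive doses.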

[9] = Aqueous stability of the compound in acetate buffer at pH 5 at 1 mM after 24 hrs by spectrophotometric analysis; format: physicochemical; settings: pH 5, 24 h, 1000 µM; outline: as §1
Trypanosoma cruzi [10] = experiment: Trypanosomicidal activity against axenic epimastigote stage of Trypanosoma cruzi Tulahuen 2 assessed as growth inhibition; format: functional, organism-based
Outline: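 Tulahuen 2 epimastigotes grown axenically at 28 °C in BHI-tryptose with 5% FCS, harvested late log phase, 3×10^6/mL in 24-well plates. Compound added from DMSO stock (≤1% DMSO). Growth as A590 at day 0 and day 5; % inhibition from blank-corrected absorbances; ID50 = concentration halving absorbance relative to untreated controls.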

[11] = Aqueous stability of the compound in KCl.HCl buffer at pH 2 at 1 mM after 24 hrs by spectrophotometric analysis; format: physicochemical; settings: pH 2, 24 h, 1000 µM; outline: as §1
Salmonella typhimurium [12] = experiment: Mutagenicity in Salmonella typhimurium TA98 at 4.9 to 400 ug/plate in absence of S9 fraction; format: toxicity, organism-based; settings: salmonella enterica subsp. enterica serovar typhimurium; outline: as §2
[13] = Selectivity index, ratio of IC50 for african green monkey Vero cells to IC50 for amastigote stage of Trypanosoma cruzi Tulahuen C4; format: toxicity, cell-based; settings: read-out: Ratio IC50
[14] = Selectivity index, ratio of IC50 for mouse J774.1 cells to MIC for Mycobacterium tuberculosis H37Rv; format: functional
Outline: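 Cytotoxicity: J774.1 macrophages in DMEM with 4 mM L-glutamine and 10% heat-inactivated FCS, seeded at 5 × 10^4/well, attached 48 h at 37 °C, 5% CO2. Exposed 48 h to 12.5–400.0 µM compound or vehicle. MTT at 0.1 mg/mL final for 3 h, formazan dissolved in DMSO/glycine buffer pH 10.5, A560 read. IC50 by linear regression, divided by the MIC against the same MTB strain.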

[15] = Cytotoxicity against mouse J774.1 cells assessed as cell viability after 72 hrs by MTT assay; format: cell-based; settings: J774.1, 72 h
[16] = Selectivity index, ratio of IC50 for mouse J774.1 cells to IC50 for axenic amastigote stage of Leishmania amazonensis MHOM/BR/76/LTB-012; format: toxicity; settings: read-out: Ratio IC50
Salmonella typhimurium [17] = experiment: Mutagenicity in Salmonella typhimurium TA98 at 3.1 to 250 ug/plate in absence of S9 fraction; format: toxicity, organism-based; settings: salmonella enterica subsp. enterica serovar typhimurium; outline: as §2
Salmonella typhimurium [18] = experiment: Mutagenicity in Salmonella typhimurium TA98 at 3.1 to 250 ug/plate in presence of S9 fraction; format: toxicity, organism-based; settings: salmonella enterica subsp. enterica serovar typhimurium; outline: as §2
[19] = Ratio of compound IC50 to amphotericin B IC50 for mouse J774.1 cells; format: ADME; settings: read-out: Ratio IC50
Leishmania amazonensis = experiment: Leishmanicidal activity against axenic amastigote stage of Leishmania amazonensis MHOM/BR/76/LTB-012 assessed as growth inhibition after 72 hrs by MTT assay; format: functional, organism-based; settings: MHOM/BR/76/LTB-012, 72 h
Outline: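 L. amazonensis axenic amastigotes (MHOM/BR/76/LTB-012), weekly passages in MAA/20 at 32 °C, 5% CO2. Seeded in 96-well plates; compounds in DMSO at 100 to 1 final, 72 h. MTT added for 4 h, stopped with 50% isopropanol–10% SDS, 30 min agitation at room temperature, A570. Triplicate; % inhibition versus control, IC50 from several concentrations.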

Salmonella typhimurium [20] = experiment: Mutagenicity in Salmonella typhimurium TA98 at 6.2 to 500 ug/plate in absence of S9 fraction; format: toxicity, organism-based; settings: salmonella enterica subsp. enterica serovar typhimurium; outline: as §2
Salmonella typhimurium [21] = experiment: Mutagenicity in Salmonella typhimurium TA98 at 6.2 to 500 ug/plate in presence of S9 fraction; format: toxicity, organism-based; settings: salmonella enterica subsp. enterica serovar typhimurium; outline: as §2
Salmonella typhimurium [22] = experiment: Mutagenicity in Salmonella typhimurium TA98 at 150 ug/plate in absence of S9 fraction; format: toxicity, organism-based; settings: salmonella enterica subsp. enterica serovar typhimurium; outline: as §2
Salmonella typhimurium [23] = experiment: Mutagenicity in Salmonella typhimurium TA98 at 150 ug/plate in presence of S9 fraction; format: toxicity, organism-based; settings: salmonella enterica subsp. enterica serovar typhimurium; outline: as §2
Salmonella typhimurium [24] = experiment: Mutagenicity in Salmonella typhimurium TA98 at 500 ug/plate in presence of S9 fraction; format: toxicity, organism-based; settings: salmonella enterica subsp. enterica serovar typhimurium; outline: as §2
Salmonella typhimurium [25] = experiment: Mutagenicity in Salmonella typhimurium TA98 at 500 ug/plate in absence of S9 fraction; format: toxicity, organism-based; settings: salmonella enterica subsp. enterica serovar typhimurium; outline: as §2

Structure (SMILES) | selectivity ratio [2] | IC50 (Trypanosoma cruzi [3]) | Stability [4] | Stability [5] | Stability (Plasma) | IC50 [6] | MIC [7] | Stability [9] | IC50 (Trypanosoma cruzi [10]) | Stability [11] | Selectivity Index [14] | selectivity ratio [16] | IC50 (Leishmania amazonensis) | further results
Nc1ccc([N+](=O)[O-])cc1N | – | – | – | – | – | – | – | – | – | – | – | – | – | Activity (Salmonella typhimurium [1]): Toxic
O=C(N/N=C/c1c(-c2ccccc2)no[n+]1[O-])c1ccncc1 | > 63 | 6.4 µM | Stable | Stable | Stable | > 400 µM | 0.6 µM (≈ 0.186 µg/mL) | Stable | 11 µM | Stable | >667 | – | – | Activity (Salmonella typhimurium [8]): Non-toxic; Activity (Salmonella typhimurium [12]): Non-toxic; selectivity ratio [13]: 2.5
C[C@@H]1[C@H](O)[C@@H](C)/C=C/C=C/C=C/C=C/C=C/C=C/C=C/[C@H](O[C@@H]2O[C@H](C)[C@@H](O)[C@H](N)[C@@H]2O)C[C@@H]2O[C@](O)(C[C@@H](O)C[C@@H](O)[C@H](O)CC[C@@H](O)C[C@@H](O)CC(=O)O[C@H]1C)C[C@H](O)[C@H]2C(=O)O [AMPHOTERICIN B] | – | – | – | – | – | – | – | – | – | – | – | 4.7 | – | IC50 [15]: 0.52 µM
Cc1nc2ccccn2c1C(=O)N/N=C/c1c(-c2ccccc2)no[n+]1[O-] | 62 | 0.91 µM | Stable | – | Stable | 56.2 µM | 17.3 µM (≈ 6.27 µg/mL) | Stable | 5 µM | Stable | 3.2 | – | – | Activity (Salmonella typhimurium [17]): Non-toxic; Activity (Salmonella typhimurium [18]): Non-toxic; selectivity ratio [13]: 12
O=C(N/N=C/c1ccc2no[n+]([O-])c2c1)c1cnn(-c2ccccc2)c1 | – | > 30.9 µM | – | – | – | 37.1 µM | > 17.9 µM | – | 29.5 µM | – | <2 | 27 | 1.4 µM | selectivity ratio [19]: 5
COc1cc(/C=N/NC(=O)c2no[n+]([O-])c2C)ccc1O | – | – | – | – | – | > 400 µM | > 85.6 µM | – | – | – | – | > 235 | 1.7 µM | selectivity ratio [19]: 50; Activity (Salmonella typhimurium [20]): Non-toxic; Activity (Salmonella typhimurium [21]): Non-toxic
O=C(N/N=C/c1c(-c2ccccc2)no[n+]1[O-])c1ccc2c(c1)OCO2 | > 5 | < 30.7 µM | Stable | Stable | Stable | 162 µM | > 71 µM | Stable | 50 µM | Stable | <2 | – | – | Activity (Salmonella typhimurium [17]): Non-toxic; Activity (Salmonella typhimurium [18]): Non-toxic
O=C(N/N=C/c1ccc2no[n+]([O-])c2c1)c1ccc2c(c1)OCO2 | < 5 | > 28.4 µM | – | – | – | 174 µM | > 76.7 µM | – | 50 µM | – | <2 | 134 | 1.3 µM | selectivity ratio [19]: 28.5; Activity (Salmonella typhimurium [20]): Non-toxic; Activity (Salmonella typhimurium [21]): Non-toxic
O=C(N/N=C/c1ccc2no[n+]([O-])c2c1)c1ccncc1 | 24 | 5.6 µM | Stable | Stable | Stable | 135 µM | 0.35 µM (≈ 0.0991 µg/mL) | Stable | 33.4 µM | Stable | 385 | – | – | Activity (Salmonella typhimurium [22]): Toxic; Activity (Salmonella typhimurium [23]): Toxic; selectivity ratio [13]: 2.5
Cc1[nH]cnc1C(=O)N/N=C/c1ccc2no[n+]([O-])c2c1 | < 1 | > 35 µM | – | – | – | 33.9 µM | 43.7 µM (≈ 12.5 µg/mL) | – | 172 µM | – | 0.8 | – | – | Activity (Salmonella typhimurium [24]): Toxic; Activity (Salmonella typhimurium [25]): Toxic
Cc1c(/C=N/NC(=O)c2ccncc2)no[n+]1[O-] | – | > 40.5 µM | Stable | Stable | Stable | > 400 µM | 1.6 µM (≈ 0.396 µg/mL) | Stable | > 300 µM | Stable | >250 | > 16 | 25.3 µM | Activity (Salmonella typhimurium [20]): Non-toxic; Activity (Salmonella typhimurium [21]): Non-toxic
